According to ChEMBL document CHEMBL4196210, “Depsipeptides Featuring a Neutral P1 Are Potent Inhibitors of Kallikrein-Related Peptidase 6 with On-Target Cellular Activity” (J Med Chem, 2018):
Active and inactive are the calls of the source. No cut-off for these calls is given here.

Columns and labels:
CAL-27 [1] = experiment: Effect on cell proliferation of human CAL27 cells at 100 to 500 nM incubated for 48 hrs by BrdU incorporation assay; type: ADME, cell-based; conditions: cal-27, 48 h, 0.5 µM
Kallikrein-14 = target: T1, Kallikrein-14 (Homo sapiens, UniProt Q9P0G3); experiment: Inhibition of KLK14 (unknown origin) expressed in Pichia pastoris pre-incubated for 10 mins before Boc-ValProArg-AMC substrate addition and measured after 30 mins by fluorescence based assay
T1 sequence (Q9P0G3 whole entry): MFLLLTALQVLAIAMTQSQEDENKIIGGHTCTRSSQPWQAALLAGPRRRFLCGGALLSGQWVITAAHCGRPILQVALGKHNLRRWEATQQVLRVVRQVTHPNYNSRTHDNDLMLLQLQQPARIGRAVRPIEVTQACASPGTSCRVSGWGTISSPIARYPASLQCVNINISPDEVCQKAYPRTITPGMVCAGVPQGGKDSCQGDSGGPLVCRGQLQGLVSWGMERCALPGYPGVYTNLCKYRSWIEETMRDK

Detroit 562 [2] = experiment: Effect on cell proliferation of human Detroit 562 cells at 100 to 500 nM incubated for 48 hrs by BrdU incorporation assay; type: ADME, cell-based; conditions: detroit 562, 48 h, 0.5 µM
[3] = target: Kallikrein-5 (Homo sapiens) (UniProt Q9Y337); experiment: Binding affinity to KLK5 in human VCAP cells conditioned medium at 50 uM pre-incubated for 30 mins by activity-based probe based in-gel fluorescence assay; type: cell-based
Trypsin [4] = target: T2, Trypsin (Homo sapiens, UniProt P07477+P07478+P35030); experiment: Inhibition of trypsin (unknown origin) pre-incubated for 30 mins before N-Boc-FSR-AMC substrate addition and measured after 30 mins; type: protein assay
Trypsin [5] = target: T2, Trypsin; experiment: Binding affinity to recombinant trypsin (unknown origin) at 50 uM pre-incubated with conditioned medium for 30 mins by activity-based probe based in-gel fluorescence assay; type: protein assay
Kallikrein-8 = target: T3, Kallikrein-8 (Homo sapiens, UniProt O60259); experiment: Inhibition of KLK8 (unknown origin) expressed in Pichia pastoris pre-incubated for 10 mins before Boc-ValProArg-AMC substrate addition and measured after 30 mins by fluorescence based assay
T3 sequence (O60259 whole entry): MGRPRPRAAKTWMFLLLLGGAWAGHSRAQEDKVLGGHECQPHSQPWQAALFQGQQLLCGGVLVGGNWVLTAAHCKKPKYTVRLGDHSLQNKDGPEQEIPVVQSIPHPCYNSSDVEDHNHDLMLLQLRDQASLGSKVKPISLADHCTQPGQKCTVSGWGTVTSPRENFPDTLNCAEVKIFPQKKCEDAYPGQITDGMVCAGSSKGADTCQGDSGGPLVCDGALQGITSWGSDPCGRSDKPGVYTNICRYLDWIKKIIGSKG

Kallikrein-4 [6] = target: T4, Kallikrein-4 (Homo sapiens, UniProt Q9Y5K2); experiment: Inhibition of N-terminal FLAG-tagged and C-terminal His tagged pro-KLK4 (unknown origin) expressed in Escherichia coli in presence of thermolysin pre-incubated for 10 mins before Boc-FSR-AMC substrate addition and measured after 20 mins by fluorescence based assay
T4 sequence (Q9Y5K2 whole entry): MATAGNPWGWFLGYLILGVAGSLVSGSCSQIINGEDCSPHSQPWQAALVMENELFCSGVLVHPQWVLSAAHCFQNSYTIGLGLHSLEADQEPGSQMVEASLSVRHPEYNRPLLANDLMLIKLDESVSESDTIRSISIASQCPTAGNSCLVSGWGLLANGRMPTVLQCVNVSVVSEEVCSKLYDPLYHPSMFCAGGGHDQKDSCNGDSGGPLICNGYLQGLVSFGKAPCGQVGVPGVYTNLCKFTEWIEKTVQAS

[7] = Stability in DMEM supplemented with 10% (v/v) fetal bovine serum at 10 uM at 37 degC assessed as half life by HPLC-MS method; type: physicochemical; conditions: cattle, DMEM with 10% (v/v) fetal bovine serum
How it was run: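 Compound at 10 µM (0.2% DMSO) in DMEM with 10% FBS, 2 mM L-glutamine and 1% penicillin/streptomycin, plus 10 µM triazole internal standard, held at 37 °C. Sampled hourly to 10 h, then at 24 h, by HPLC-MS in SIM mode for parent and hydrolysis product.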

Kallikrein-4 [8] = target: T4, Kallikrein-4; experiment: Binding affinity to recombinant KLK4 (unknown origin) at 50 uM pre-incubated with conditioned medium for 30 mins by activity-based probe based in-gel fluorescence assay
Kallikrein-7 [9] = target: T5, Kallikrein-7 (Homo sapiens, UniProt P49862); experiment: Binding affinity to recombinant KLK7 (unknown origin) at 50 uM pre-incubated with conditioned medium for 30 mins by activity-based probe based in-gel fluorescence assay
Target sequence in this assay (P49862 30-253 limits assumed): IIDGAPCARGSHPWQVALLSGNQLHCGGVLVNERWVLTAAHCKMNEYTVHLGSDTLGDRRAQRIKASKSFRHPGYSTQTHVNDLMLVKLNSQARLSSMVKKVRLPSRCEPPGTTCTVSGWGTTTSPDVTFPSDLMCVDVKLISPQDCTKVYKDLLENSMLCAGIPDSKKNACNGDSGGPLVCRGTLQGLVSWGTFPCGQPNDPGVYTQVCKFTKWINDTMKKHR

Kallikrein-7 [10] = target: T5, Kallikrein-7; experiment: Inhibition of KLK7 (unknown origin) expressed in Pichia pastoris pre-incubated for 10 mins before Leu-Leu-Val-Tyr-AMC substrate addition and measured after 30 mins by fluorescence based assay
How it was run: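 KLK7 at 33 nM final in 100 mM phosphate, 0.01% Tween-20, pH 8.5, with inhibitor (1:3 dilutions) or 2% DMSO for 10 min at rt. Reaction started with Leu-Leu-Val-Tyr-AMC at 500 µM final. Fluorescence (ex 380/em 460) read every 60 s for 30 min. Triplicates.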
Target sequence in this assay (P49862 whole entry): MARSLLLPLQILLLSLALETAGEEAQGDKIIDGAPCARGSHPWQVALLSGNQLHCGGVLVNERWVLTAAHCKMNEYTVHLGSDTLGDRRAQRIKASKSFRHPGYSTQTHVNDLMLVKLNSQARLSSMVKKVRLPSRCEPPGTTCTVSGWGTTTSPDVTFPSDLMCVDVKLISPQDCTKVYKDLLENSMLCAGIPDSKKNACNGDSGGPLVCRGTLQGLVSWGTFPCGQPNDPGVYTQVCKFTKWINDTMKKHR

Detroit 562 [11] = experiment: Effect on EMT switch in human Detroit 562 cells at 100 to 500 nM incubated for 48 hrs; type: ADME, cell-based; conditions: detroit 562, 48 h, 0.5 µM
[12] = target: T6, Prostate-specific antigen (Homo sapiens) (UniProt P07288); experiment: Binding affinity to KLK3 in human LNCAP cells conditioned medium at 50 uM pre-incubated for 30 mins by activity-based probe based in-gel fluorescence assay; type: cell-based
T6 sequence (whole entry): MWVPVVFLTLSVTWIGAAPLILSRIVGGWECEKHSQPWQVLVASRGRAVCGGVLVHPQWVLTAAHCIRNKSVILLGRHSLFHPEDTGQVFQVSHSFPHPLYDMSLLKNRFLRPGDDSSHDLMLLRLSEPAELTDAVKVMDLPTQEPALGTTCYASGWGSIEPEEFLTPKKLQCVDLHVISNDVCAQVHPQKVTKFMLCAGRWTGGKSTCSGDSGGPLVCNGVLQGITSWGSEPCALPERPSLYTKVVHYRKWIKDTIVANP

Kallikrein-5 = target: T7, Kallikrein-5 (Homo sapiens, UniProt Q9Y337); experiment: Inhibition of KLK5 (unknown origin) expressed in Pichia pastoris pre-incubated for 10 mins before Boc-ValProArg-AMC substrate addition and measured after 30 mins by fluorescence based assay
T7 sequence (Q9Y337 whole entry): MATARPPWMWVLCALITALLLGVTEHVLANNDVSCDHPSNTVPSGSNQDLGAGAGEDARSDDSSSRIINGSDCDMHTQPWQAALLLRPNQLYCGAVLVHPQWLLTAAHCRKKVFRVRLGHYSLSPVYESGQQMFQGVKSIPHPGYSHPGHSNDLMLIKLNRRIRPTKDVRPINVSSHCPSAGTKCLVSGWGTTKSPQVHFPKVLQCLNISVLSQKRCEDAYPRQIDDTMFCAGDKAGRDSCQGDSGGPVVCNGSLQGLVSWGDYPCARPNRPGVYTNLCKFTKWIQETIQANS

Kallikrein-13 = target: T8, Kallikrein-13 (Homo sapiens, UniProt Q9UKR3); experiment: Inhibition of KLK13 (unknown origin) expressed in Pichia pastoris pre-incubated for 10 mins before Boc-ValProArg-AMC substrate addition and measured after 30 mins by fluorescence based assay
T8 sequence (Q9UKR3 whole entry): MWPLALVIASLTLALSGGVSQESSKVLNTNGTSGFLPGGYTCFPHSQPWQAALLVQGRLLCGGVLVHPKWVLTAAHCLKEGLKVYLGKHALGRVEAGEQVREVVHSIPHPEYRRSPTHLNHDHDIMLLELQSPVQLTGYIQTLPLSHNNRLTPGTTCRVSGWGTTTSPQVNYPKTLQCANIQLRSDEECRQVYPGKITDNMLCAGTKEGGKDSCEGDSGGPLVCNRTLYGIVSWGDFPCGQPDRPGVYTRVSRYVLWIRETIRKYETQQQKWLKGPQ

CAL-27 [13] = experiment: Effect on EMT switch in human CAL27 cells at 100 to 500 nM incubated for 48 hrs; type: ADME, cell-based; conditions: cal-27, 48 h, 0.5 µM

IC50 (Kallikrein-14): 10.3 µM
Activity [3]: inactive
IC50 (Trypsin [4]): 21 µM
Activity (Trypsin [5]): inactive
IC50 (Kallikrein-8): > 10 µM
IC50 (Kallikrein-4 [6]): > 200 µM
half-life at 10 µM [7]: 4.22 h
Activity (Kallikrein-4 [8]): inactive
Activity (Kallikrein-7 [9]): inactive
IC50 (Kallikrein-7 [10]): 73 µM
Activity [12]: inactive
IC50 (Kallikrein-5): 1.1 µM
IC50 (Kallikrein-13): > 10 µM
Structure (SMILES): Cc1nn(-c2ccccc2)c(C)c1NC(=O)COC(=O)Cc1c(C)[nH]c2ccccc12
Activity (CAL-27 [1]): Non-Toxic
Activity (Detroit 562 [2]): Non-Toxic
Activity (Detroit 562 [11]): Non-Toxic
Activity (CAL-27 [13]): Non-Toxic
